Data published in paper PMC5515376 (Nature, 2016).
Entries after “also recorded” stand apart in the source; their conditions may differ. Where two headings read alike, the source gives them in different places.

Legend:
[1] = system: P. berghei (ANKA) liver stage; test: In vitro P. berghei liver-stage assay; format: cell-based, Plasmodium berghei
Method in brief: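 HepG2 cells (~17,500 per well, in duplicate) were cultured 18–24 h, then the medium was exchanged and compound added. After 1 h, 4,000 P. berghei ANKA GFP–luc sporozoites per well were added, freshly dissected from A. stephensi mosquitoes. Plates were spun 10 min at 1,000 r.p.m. and incubated 48 h at 37 °C. Parasite load was read by Bright-Glo luminescence.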

[2] = system: TM90C6B strain; test: Growth inhibition, TM90C6B strain; format: cell-based, Plasmodium falciparum; conditions: TM90C6B strain (atovaquone resistant)
[3] = biological target: recombinant human DHODH (Homo sapiens, UniProt Q02127); test: Human DHODH biochemical assay
Sequence of recombinant human DHODH (Q02127 whole entry): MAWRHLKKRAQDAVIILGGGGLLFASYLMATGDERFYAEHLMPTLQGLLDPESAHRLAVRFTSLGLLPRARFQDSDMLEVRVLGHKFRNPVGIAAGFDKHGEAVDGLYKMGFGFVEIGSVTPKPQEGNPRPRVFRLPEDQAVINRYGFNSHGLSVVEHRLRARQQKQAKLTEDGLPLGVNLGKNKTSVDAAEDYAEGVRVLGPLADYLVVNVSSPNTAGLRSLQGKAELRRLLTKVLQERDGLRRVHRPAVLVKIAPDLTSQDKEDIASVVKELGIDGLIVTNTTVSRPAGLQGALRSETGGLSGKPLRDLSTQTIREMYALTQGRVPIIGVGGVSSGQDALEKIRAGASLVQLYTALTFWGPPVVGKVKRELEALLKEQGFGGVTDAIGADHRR
Method in brief: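 Recombinant human DHODH at 13 nM was tested against a 20-point inhibitor dilution series. Reactions contained 1 mM L-dihydroorotate (excess), 100 µM dodecylubiquinone as electron acceptor and 60 µM 2,6-dichloroindophenol as indicator, in 50 mM Tris-HCl pH 8.0, 150 mM KCl and 0.1% Triton X-100. Reactions ran 20 min at 25 °C and were read at OD600.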

[4] = system: P. falciparum Dd2; test: In vitro P. falciparum blood-stage growth inhibition assay; format: cell-based, Plasmodium falciparum
[5] = system: PfscDHODH (P. falciparum line expressing S. cerevisiae DHODH); test: Growth inhibition, PfscDHODH transgenic line; format: cell-based, Plasmodium falciparum; conditions: relative to Dd2
Method in brief: (§1)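 Asexual blood-stage parasites were cultured to 3–8% parasitaemia, counted on Giemsa smears, and diluted in medium to 2.0% parasitaemia and 2.0% haematocrit. This suspension was added to compound dispensed from DMSO, giving a final 1% parasitaemia and 1% haematocrit, with mefloquine as control. Plates were incubated for 72 h at 37 °C. Growth was read by SYBR Green I fluorescence in Tris/EDTA/saponin/Triton X-100 lysis buffer.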

[6] = system: P. falciparum CYTb^G33V strain; test: Growth inhibition, P. falciparum CYTb^G33V mutant strain; format: cell-based, Plasmodium falciparum
[7] = biological target: hERG channel (Homo sapiens, UniProt Q12809); test: hERG channel inhibition assay; format: cell-based; conditions: read-out: hERG IC50; IKr
Sequence of hERG channel (Q12809 whole entry): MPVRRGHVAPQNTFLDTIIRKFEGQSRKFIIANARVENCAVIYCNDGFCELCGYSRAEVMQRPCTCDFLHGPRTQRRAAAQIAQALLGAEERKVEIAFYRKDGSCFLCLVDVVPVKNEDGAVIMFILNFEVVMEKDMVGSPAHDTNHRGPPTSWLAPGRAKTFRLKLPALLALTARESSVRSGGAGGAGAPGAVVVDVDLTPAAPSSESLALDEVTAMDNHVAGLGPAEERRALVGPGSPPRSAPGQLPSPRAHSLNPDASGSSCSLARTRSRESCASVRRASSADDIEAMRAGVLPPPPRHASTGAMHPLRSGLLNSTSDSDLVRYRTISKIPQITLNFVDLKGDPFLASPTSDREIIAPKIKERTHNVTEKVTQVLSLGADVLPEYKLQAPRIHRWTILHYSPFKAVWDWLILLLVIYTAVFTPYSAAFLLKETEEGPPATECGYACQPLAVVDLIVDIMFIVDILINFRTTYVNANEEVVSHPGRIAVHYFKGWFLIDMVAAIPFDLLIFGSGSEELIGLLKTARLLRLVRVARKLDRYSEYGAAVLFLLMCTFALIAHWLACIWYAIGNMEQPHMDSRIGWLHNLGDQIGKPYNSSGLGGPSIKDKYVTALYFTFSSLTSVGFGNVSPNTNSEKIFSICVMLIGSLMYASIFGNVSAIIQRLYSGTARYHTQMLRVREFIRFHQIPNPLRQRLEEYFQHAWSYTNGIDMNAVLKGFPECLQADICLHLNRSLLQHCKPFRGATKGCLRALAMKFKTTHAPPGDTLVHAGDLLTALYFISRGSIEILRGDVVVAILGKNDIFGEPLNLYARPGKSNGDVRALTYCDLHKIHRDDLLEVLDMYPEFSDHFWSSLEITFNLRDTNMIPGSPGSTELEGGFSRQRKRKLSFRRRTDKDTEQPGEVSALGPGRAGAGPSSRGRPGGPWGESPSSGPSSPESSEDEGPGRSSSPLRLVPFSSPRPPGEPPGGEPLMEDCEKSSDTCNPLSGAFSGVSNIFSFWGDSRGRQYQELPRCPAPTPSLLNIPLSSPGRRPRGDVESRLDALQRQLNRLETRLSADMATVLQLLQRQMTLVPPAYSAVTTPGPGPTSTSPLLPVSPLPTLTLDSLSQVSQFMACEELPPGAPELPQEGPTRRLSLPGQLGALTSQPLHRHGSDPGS
Method in brief: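 hERG current was measured in hERG-expressing cell lines by automated patch clamp (QPatch-HTX).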

[8] = system: HepG2 cell line; test: Mammalian cell cytotoxicity assay; format: cell-based, human; conditions: for CC50: read-out: HepG2 CC50, 72 h; for Cytotoxicity: HepG2 cell line
Method in brief: (§2)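 HepG2, A549 or HEK293 cells were grown in DMEM with 10% FBS and 1% antibiotic–antimycotic and tested mycoplasma-free. Cells (1 × 10^6) were seeded one day before treatment. They were exposed to ascending compound doses for 72 h, and viability was read by CellTiter-Glo.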

[9] = Mouse pharmacokinetics assay; format: in vivo; conditions: CD-1 mice; for AUC0-t: t = 24 h
Method in brief: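 Female CD-1 mice received single intravenous and oral doses. Parameters were estimated by non-compartmental analysis.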

[10] = Metabolic stability assay, mouse liver microsomes; format: in vitro ADME
Method in brief: (§3)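 Liver microsomes (0.2 mg ml−1) were incubated with compound (0.5 and 5 µM) plus NADPH for 0, 10 and 90 min. Human microsomes or mouse CD-1 microsomes were used, as named in each line. Compound depletion was measured by LC–MS/MS and used to estimate Km, Vmax and half-life.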

[11] = Solubility assay in PBS; format: physicochemical; conditions: for PBS solubility: PBS pH 7.4 with 1% DMSO
Method in brief: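 Compound was prepared at 100 µM in triplicate, both in 100% DMSO and in PBS pH 7.4 with 1% DMSO. Samples were shaken at 750 r.p.m. for 18 h at room temperature. Analysis was by UPLC–MS with single-ion detection. PBS response was fitted to a two-point calibration built from the DMSO samples.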

[12] = Plasma protein binding assay; format: in vitro ADME
Method in brief: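 Binding was measured by equilibrium dialysis in a RED device. Compound at 5 µM, in duplicate, was placed in mouse plasma (0.95% acetonitrile, 0.05% DMSO) against PBS pH 7.4. Incubation was 5 h at 37 °C with 350 r.p.m. orbital shaking. Both sides were analysed by UPLC–MS with single-ion detection.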

[13] = Metabolic stability assay, human liver microsomes; format: in vitro ADME
Method in brief: as §3

[14] = system: P. falciparum NITD609^R; test: Blood-stage growth inhibition, P. falciparum NITD609^R strain; format: cell-based, Plasmodium falciparum
Method in brief: as §1

[15] = system: parasite cytosolic Na^+ concentration; test: Parasite cytosolic Na+ concentration measurement; format: cell-based, Plasmodium falciparum; conditions: after treatment
[16] = system: P. falciparum 3D7 stage IV–V gametocytes; test: In vitro transmission-blocking assay; format: cell-based, Plasmodium falciparum
Method in brief: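 3D7 cultures were treated 3 days with 50 mM N-acetyl-D-glucosamine to remove asexual parasites. Stage IV–V gametocytes were then isolated on a discontinuous Percoll gradient. Gametocytes (1.0 × 10^5 per well) were incubated with compound for 72 h. Viability was measured by CellTiter-Glo luminescence.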

[17] = system: Mammalian cells (HepG2, A549, and HEK293); test: Mammalian cell cytotoxicity; format: cell-based; conditions: initial characterization
Method in brief: as §2

[18] = system: P. falciparum (NF54) gametocytes; test: In vitro transmission-blocking imaging assay; format: cell-based, Plasmodium falciparum
Method in brief: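 Highly synchronous NF54 pf-LUC-GFP gametocytes were induced from a single asexual cycle. They were exposed to 16 compound doses, with final controls of 0.4% DMSO and 5 µM puromycin, for 72 h at 37 °C under 5% CO2/5% O2/90% N2 and 60% humidity. MitoTracker Red CM-H2XRos was then added overnight, and plates were imaged after ≥1 h at room temperature. IC50 came from a 4-parameter variable-slope fit.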

[19] = system: P. falciparum (NF54) liver stage; test: In vitro P. falciparum liver-stage assay; format: cell-based, Plasmodium falciparum
[20] = system: P. falciparum (NF54) male and female stage-V gametocytes; test: Dual gamete formation assay; format: cell-based, Plasmodium falciparum
[21] = system: P. berghei (ANKA GFP-luc) blood-stage parasites; test: In vivo P. berghei blood-stage assay; set-up: species or system Plasmodium berghei; conditions: CD-1 mice; single 100 mg kg^−1 dose; parasites re-emerge very quickly
[22] = read-out: EC50, asexual blood stages, in vitro
[23] = read-out: PfDd2 EC50, asexual blood-stage parasites (Dd2), SAR table
[24] = printed in the IV (3) column, PO (10) vs IV (3) mg/kg
[25] = read-out: Pf, Dd2 EC50, blood stage
[26] = P. falciparum (Dd2), Blood stage

CCCNC(=O)N1[C@H](C#N)[C@H](c2ccc(C#Cc3cccc(F)c3)cc2)[C@H]1CO [BRD7539]
EC50 ([1]; read-out: EC50, liver stages, in vitro): 15 nM | Change in potency [2]: unaffected | Inhibition of human DHODH orthologue [3]: no inhibition | EC50 [4, 22]: 10 nM | Potency against PfscDHODH [5]: markedly reduced potency; also recorded: selectively reduced potency | Change in potency [6]: unaffected

COc1ccc(NC(=O)N2CCCCN3[C@H](CN4CCC4)[C@H](c4ccc(C#Cc5ccccc5)cc4)[C@@H]3C2)cc1 [BRD8493]
EC50 [4, 23]: 116 nM

COc1ccc(NC(=O)N2CCCCN3[C@H](CO)[C@H](c4ccc(C#Cc5ccccc5C#N)cc4)[C@@H]3C2)cc1 [BRC4873]
EC50 [4, 23]: 261 nM

COc1ccc(NC(=O)N2CCCCN3[C@H](CN)[C@H](c4ccc(C#Cc5ccccc5)cc4)[C@@H]3C2)cc1 [BRD1095]
IC50 [7]: 5100 nM | CC50 [8]: 15600 nM | AUC0-inf ([9]; IV (3) mg/kg): 14.9 µM·h | CL ([9]; IV (3) mg/kg): 6.7 mL/min/kg | MRT0-inf ([9]; IV (3) mg/kg): 39.2 h | Vss ([9]; IV (3) mg/kg): 16 L/kg | AUC0-t ([9]; IV (3) mg/kg): 7 ^¶ µM*hr | Cmax ([9]; PO (10) mg/kg): 600 nM | T1/2 ([9]; PO (10) mg/kg): 28.8 h | Tmax ([9]; PO (10) mg/kg): 4 h | AUC0-t ([9]; PO (10) mg/kg): 11.7 ^¶ µM*hr | F [9, 24]: 50% | EC99.9 ([4]; P. falciparum Dd2): 60 nM | EC50 [4, 25]: 10 nM | EC50 [4, 23]: 10 nM | Mouse Clint [10]: < 20 µL/min/mg | PBS solubility [11]: 25 µM | Mouse Plasma protein binding [12]: 99.3% | Human Clint [13]: < 20 µL/min/mg

COc1ccc(NC(=O)N2CCCCN3[C@H](CO)[C@H](c4ccc(C#Cc5ccccc5)cc4)[C@]3(CO)C2)cc1 [BRD2936]
EC50 [4, 23]: 1870 nM

COc1ccc(-c2ccccc2[C@H]2[C@@H](C#N)N(C(=O)C3CCCC3)[C@H]2CO)cc1 [BRD0026]
Potency against Pf NITD609^R ([14]; relative to Dd2): selectively reduced potency | EC50 ([14]; strain carrying a point mutation in P. falciparum ATPase4): 1770 nM | EC50 [4, 22]: 346 nM | Solubility (in words) ([11]; initial characterization): good solubility | Parasite cytosolic Na^+ concentration [15]: rapid increase | EC50 ([16]; read-out: EC50, late-sexual blood stages, in vitro): 1980 nM | Cytotoxicity (in words) [17]: low cytotoxicity

COc1ccc(NC(=O)N2CCCN3[C@H](CO)[C@H](c4ccc(C#Cc5ccccc5)cc4)[C@@H]3C2)cc1 [BRD9599]
EC50 [4, 23]: 850 nM

COc1ccc(NC(=O)N2CCCCCN3[C@H](CO)[C@H](c4ccc(C#Cc5ccccc5)cc4)[C@@H]3C2)cc1 [BRD0185]
EC50 [4, 23]: 87 nM

COc1ccc(NC(=O)N2CCCCN3[C@H](CN4CCN(C)CC4)[C@H](c4ccc(C#Cc5ccccc5)cc4)[C@@H]3C2)cc1 [BRD6479]
EC50 [4, 23]: 158 nM

O=C1C(O)=C([C@H]2CC[C@H](c3ccc(Cl)cc3)CC2)C(=O)c2ccccc21 [atovaquone, reference compound]
EC90 ([4]; Plasmodium falciparum, DD2): 2 nM

COc1ccc(NC(=O)N2CCCCN3[C@H](CO)[C@H](c4ccc(C#Cc5ccccc5)cc4)[C@@H]3C2)cc1 [BRD3444]
EC50 ([1]; P. berghei (ANKA), Liver stage): 140 nM | EC50 ([18]; read-out: EC50, early (E, stages I–III) gametocytes): 282 nM | EC50 ([18]; read-out: EC50, late (L, stages IV–V) gametocytes): 1440 nM | IC50 [7]: 5200 nM | Cytotoxicity [8]: no significant cytotoxicity | CC50 [8]: > 50000 nM | EC50 [19]: 1310 nM | AUC0-inf ([9]; IV (3) mg/kg): 1.4 µM·h | CL ([9]; IV (3) mg/kg): 72 mL/min/kg | MRT0-inf ([9]; IV (3) mg/kg): 2.8 h | T1/2 ([9]; IV (3) mg/kg): 3.7 h | Vss ([9]; IV (3) mg/kg): 12 L/kg | AUC0-t ([9]; IV (3) mg/kg): 1.2 ^¶ µM*hr | AUC0-inf ([9]; PO (10) mg/kg): 4 µM·h | Cmax ([9]; PO (10) mg/kg): 600 nM | T1/2 ([9]; PO (10) mg/kg): 3.2 h | Tmax ([9]; PO (10) mg/kg): 0.5 h | AUC0-t ([9]; PO (10) mg/kg): 4 ^¶ µM*hr | F [9, 24]: 86% | EC50 [4, 26]: 9 nM | EC50 [4, 25]: 9 nM | EC50 [4, 23]: 11 nM | Potency across P. falciparum Dd2, PfscDHODH and Pf NITD609^R ([4]; three P. falciparum strains): equipotent | Mouse Clint [10]: 248 µL/min/mg | PBS solubility [11]: < 1 µM | Mouse Plasma protein binding [12]: 99.9% | Human Clint [13]: 142 µL/min/mg | EC50 ([20]; read-out: EC50, gamete formation, female (F)): 804 nM | EC50 ([20]; read-out: EC50, gamete formation, male): ~1000 nM | EC50 ([16]; P. falciparum (3D7), Gametocyte (IV-V)): 663 nM

COc1ccc(NC(=O)N2CCCCN3[C@H](COCCC(=O)O)[C@H](c4ccc(C#Cc5ccccc5)cc4)[C@@H]3C2)cc1 [BRD3316]
IC50 [7]: > 10000 nM | Cytotoxicity [8]: no significant cytotoxicity | CC50 [8]: > 50000 nM | AUC0-inf ([9]; IV (3.2) mg/kg): 13.2 µM·h | CL ([9]; IV (3.2) mg/kg): 7.1 mL/min/kg | MRT0-inf ([9]; IV (3.2) mg/kg): 3.3 h | T1/2 ([9]; IV (3.2) mg/kg): 2.3 h | Vss ([9]; IV (3.2) mg/kg): 1.4 L/kg | AUC0-inf ([9]; PO (13) mg/kg): 33.5 µM·h | Cmax ([9]; PO (13) mg/kg): 6800 nM | F ([9]; PO (13) mg/kg): 63% | MRT0-inf ([9]; PO (13) mg/kg): 3.9 h | T1/2 ([9]; PO (13) mg/kg): 2.4 h | Tmax ([9]; PO (13) mg/kg): 1 h | AUC0-t ([9]; PO (13) mg/kg): 33.5 ^¶ µM*hr | EC50 [4, 26]: 19 nM | EC50 [4, 25]: 23 nM | EC50 [4, 23]: 22 nM | Mouse Clint [10]: 38 µL/min/mg | PBS solubility [11]: 91 µM | Human Clint [13]: 34 µL/min/mg

COc1ccc(NC(=O)N2CCCCN3[C@H](CO)[C@H](c4ccc(C#CC5CC5)cc4)[C@@H]3C2)cc1 [BRD5774]
EC50 [4, 23]: 12200 nM

C[C@H]1[C@H](OC(=O)CCC(=O)O)O[C@@H]2O[C@@]3(C)CC[C@H]4[C@H](C)CC[C@@H]1[C@@]24OO3 [artesunate, reference compound]
Effect on parasites [21]: rapid suppression of parasites | Parasite cytosolic Na^+ concentration [15]: constant

COc1ccc(NC(=O)N2CCCCN3[C@H](CN(C)C(C)C)[C@H](c4ccc(C#Cc5ccccc5)cc4)[C@@H]3C2)cc1 [BRD4716]
EC50 [4, 23]: 24 nM

OC(c1cc(C(F)(F)F)nc2c(C(F)(F)F)cccc12)C1CCCCN1 (centres unmarked) [mefloquine]
Parasite cytosolic Na^+ concentration [15]: constant
